Source: ChEMBL document CHEMBL5357024, “MDM2 Antagonist Idasanutlin Reduces HDAC1/2 Abundance and Corepressor Partners but Not HDAC3” (ACS Med Chem Lett, 2024)

Experiments:
Format in all cases: cell-based
[1] = biological target: T1, Paired amphipathic helix protein Sin3a (Homo sapiens) (UniProt Q96ST3); test: Induction of SIN3A degradation in human HCT-116 cells assessed as reduction in SIN3A abundance by measuring remaining activity at 0.01 uM measured after 24 hrs by Western blot analysis (reference value: 100%)
T1 sequence (whole entry): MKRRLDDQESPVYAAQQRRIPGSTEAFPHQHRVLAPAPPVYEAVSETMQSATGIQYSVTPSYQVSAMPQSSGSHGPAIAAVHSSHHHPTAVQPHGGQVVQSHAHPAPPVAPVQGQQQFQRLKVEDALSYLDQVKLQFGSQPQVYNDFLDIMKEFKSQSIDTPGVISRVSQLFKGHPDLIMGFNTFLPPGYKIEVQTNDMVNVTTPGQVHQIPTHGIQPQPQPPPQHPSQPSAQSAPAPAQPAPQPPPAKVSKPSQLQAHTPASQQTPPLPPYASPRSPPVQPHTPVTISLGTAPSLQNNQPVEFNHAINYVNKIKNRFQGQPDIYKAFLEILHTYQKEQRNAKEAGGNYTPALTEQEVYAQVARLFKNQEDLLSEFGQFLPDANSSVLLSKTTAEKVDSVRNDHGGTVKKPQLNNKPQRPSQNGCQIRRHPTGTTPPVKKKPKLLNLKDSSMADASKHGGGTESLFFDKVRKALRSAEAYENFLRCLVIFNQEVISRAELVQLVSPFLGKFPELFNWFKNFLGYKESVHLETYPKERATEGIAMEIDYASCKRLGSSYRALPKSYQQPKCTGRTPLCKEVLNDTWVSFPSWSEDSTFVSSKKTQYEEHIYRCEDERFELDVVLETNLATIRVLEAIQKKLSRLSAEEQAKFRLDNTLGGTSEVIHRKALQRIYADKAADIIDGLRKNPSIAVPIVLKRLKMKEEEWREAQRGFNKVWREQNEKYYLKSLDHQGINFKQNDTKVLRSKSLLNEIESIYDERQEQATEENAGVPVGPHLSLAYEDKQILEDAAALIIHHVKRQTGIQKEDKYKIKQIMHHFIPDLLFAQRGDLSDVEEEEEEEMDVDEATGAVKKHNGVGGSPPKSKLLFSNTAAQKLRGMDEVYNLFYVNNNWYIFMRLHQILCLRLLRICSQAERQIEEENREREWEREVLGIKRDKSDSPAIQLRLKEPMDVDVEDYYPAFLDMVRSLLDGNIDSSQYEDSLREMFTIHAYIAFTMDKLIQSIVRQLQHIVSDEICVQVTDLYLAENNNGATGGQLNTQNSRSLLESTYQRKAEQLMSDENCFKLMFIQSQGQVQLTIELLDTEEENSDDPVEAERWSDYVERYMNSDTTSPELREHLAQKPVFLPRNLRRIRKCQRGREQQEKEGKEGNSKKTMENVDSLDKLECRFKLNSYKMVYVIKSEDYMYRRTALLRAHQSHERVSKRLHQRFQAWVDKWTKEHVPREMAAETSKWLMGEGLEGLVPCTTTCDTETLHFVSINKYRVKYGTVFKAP
Summary of the method: (§1)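 HCT116 cells seeded in six-well plates for 24 h, then exposed 24 h to compound (0.01–10 μM) or DMSO in fresh medium. Lysis in Tris-HCl/NaCl/NP-40/Triton X-100 with protease inhibitor. Bradford-normalised 30 μg protein per lane. Quantitative Western blot used specific HDAC1, HDAC2, HDAC3, LSD1 or Sin3a antibodies with IRDye secondaries. Abundance compared with DMSO, n = 2 replicates.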

[2] = biological target: Lysine-specific histone demethylase 1A (Homo sapiens) (UniProt O60341); test: Induction of LSD1 degradation in human HCT-116 cells assessed as reduction in LSD1 abundance by measuring remaining activity at 0.5 uM measured after 24 hrs by Western blot analysis (reference value: 100%); summary of the method: as §1
[3] = biological target: Lysine-specific histone demethylase 1A (Homo sapiens) (UniProt O60341); test: Induction of LSD1 degradation in human HCT-116 cells assessed as reduction in LSD1 abundance by measuring remaining activity at 0.1 uM measured after 24 hrs by Western blot analysis (reference value: 100%); summary of the method: as §1
[4] = biological target: T2, E3 ubiquitin-protein ligase Mdm2/Histone deacetylase 3 (Homo sapiens) (UniProt Q00987+O15379); test: PROTAC activity at MDM2/HDAC3 in human HCT-116 cells assessed as reduction in HDAC3 abundance by measuring remaining activity at 10 uM measured after 24 hrs by Western blot analysis (reference value: 100%)
T2 sequence (O15379 whole entry, looked up): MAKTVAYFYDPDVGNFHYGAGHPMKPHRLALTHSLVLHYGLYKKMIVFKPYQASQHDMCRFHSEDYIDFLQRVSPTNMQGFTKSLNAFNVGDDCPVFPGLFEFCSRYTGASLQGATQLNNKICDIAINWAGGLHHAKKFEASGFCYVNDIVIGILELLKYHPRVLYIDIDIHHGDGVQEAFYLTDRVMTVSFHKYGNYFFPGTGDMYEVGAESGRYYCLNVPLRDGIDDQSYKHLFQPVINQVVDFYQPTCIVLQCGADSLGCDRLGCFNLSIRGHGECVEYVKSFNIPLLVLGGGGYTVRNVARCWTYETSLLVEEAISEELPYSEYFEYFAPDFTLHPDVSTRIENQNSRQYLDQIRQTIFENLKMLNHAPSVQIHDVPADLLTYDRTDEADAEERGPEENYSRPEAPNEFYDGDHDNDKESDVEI
T2 sequence (Q00987 whole entry, looked up): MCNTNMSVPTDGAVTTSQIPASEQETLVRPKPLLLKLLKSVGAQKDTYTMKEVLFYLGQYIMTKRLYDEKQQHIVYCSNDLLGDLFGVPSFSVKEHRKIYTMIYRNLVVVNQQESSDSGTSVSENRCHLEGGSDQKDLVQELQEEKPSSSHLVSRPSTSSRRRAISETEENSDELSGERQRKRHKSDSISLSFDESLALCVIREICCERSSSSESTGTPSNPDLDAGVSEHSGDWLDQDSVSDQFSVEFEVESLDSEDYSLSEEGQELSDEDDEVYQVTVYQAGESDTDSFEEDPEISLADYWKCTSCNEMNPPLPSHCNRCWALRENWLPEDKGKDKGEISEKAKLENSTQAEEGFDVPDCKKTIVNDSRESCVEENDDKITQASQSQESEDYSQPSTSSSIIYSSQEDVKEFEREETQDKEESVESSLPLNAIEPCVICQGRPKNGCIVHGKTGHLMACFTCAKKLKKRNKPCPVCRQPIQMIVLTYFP
Summary of the method: (§2)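 HCT116 cells in DMEM with 10% FBS and glutamine/penicillin/streptomycin at 37 °C, 5% CO2. Seeded 4 × 10^5 cells/well, after 24 h treated 24 h with DMSO or compound in fresh medium. Lysed in Tris-HCl/NaCl/NP-40/Triton X-100 buffer with protease inhibitor, Bradford-quantified, 30 μg protein per lane. Quantitative Western blot with specific HDAC1/2/3 antibodies, IRDye secondaries, infrared imaging, versus DMSO. n = 2 replicates.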

[5] = biological target: T3, E3 ubiquitin-protein ligase Mdm2/Histone deacetylase 1 (Homo sapiens) (UniProt Q00987+Q13547); test: PROTAC activity at MDM2/HDAC1 in human HCT-116 cells assessed as decrease in HDAC1 abundance by measuring remaining activity at 0.01 uM measured after 24 hrs by Western blot analysis (reference value: 100%); summary of the method: as §1
T3 sequence (Q00987 whole entry, looked up): as above
T3 sequence (Q13547 whole entry, looked up): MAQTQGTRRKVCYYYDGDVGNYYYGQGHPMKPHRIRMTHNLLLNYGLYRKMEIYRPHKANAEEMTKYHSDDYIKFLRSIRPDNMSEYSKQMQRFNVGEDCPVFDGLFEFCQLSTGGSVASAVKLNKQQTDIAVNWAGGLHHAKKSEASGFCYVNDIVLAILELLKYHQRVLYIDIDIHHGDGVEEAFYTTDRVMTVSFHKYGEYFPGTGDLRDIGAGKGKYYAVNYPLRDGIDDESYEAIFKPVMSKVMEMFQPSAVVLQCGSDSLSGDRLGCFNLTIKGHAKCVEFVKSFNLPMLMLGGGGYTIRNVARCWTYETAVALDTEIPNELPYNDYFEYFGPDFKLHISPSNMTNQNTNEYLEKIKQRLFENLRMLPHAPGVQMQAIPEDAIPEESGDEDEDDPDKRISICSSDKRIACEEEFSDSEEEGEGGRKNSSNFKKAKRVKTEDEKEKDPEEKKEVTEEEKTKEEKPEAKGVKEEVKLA

[6] = biological target: T2, E3 ubiquitin-protein ligase Mdm2/Histone deacetylase 3 (Homo sapiens); test: PROTAC activity at MDM2/HDAC3 in human HCT-116 cells assessed as reduction in HDAC3 abundance by measuring remaining activity at 0.01 uM measured after 24 hrs by Western blot analysis; summary of the method: as §1
[7] = biological target: T3, E3 ubiquitin-protein ligase Mdm2/Histone deacetylase 1 (Homo sapiens); test: PROTAC activity at MDM2/HDAC1 in human HCT-116 cells assessed as decrease in HDAC1 abundance by measuring remaining activity at 0.1 uM measured after 24 hrs by Western blot analysis (reference value: 100%); summary of the method: as §1
[8] = biological target: T1, Paired amphipathic helix protein Sin3a (Homo sapiens); test: Induction of SIN3A degradation in human HCT-116 cells assessed as reduction in SIN3A abundance by measuring remaining activity at 0.25 uM measured after 24 hrs by Western blot analysis (reference value: 100%); summary of the method: as §1
[9] = biological target: Lysine-specific histone demethylase 1A (Homo sapiens) (UniProt O60341); test: Induction of LSD1 degradation in human HCT-116 cells assessed as reduction in LSD1 abundance by measuring remaining activity at 1 uM measured after 24 hrs by Western blot analysis (reference value: 100%); summary of the method: as §1
[10] = biological target: T2, E3 ubiquitin-protein ligase Mdm2/Histone deacetylase 3 (Homo sapiens); test: PROTAC activity at MDM2/HDAC3 in human HCT-116 cells assessed as reduction in HDAC3 abundance by measuring remaining activity at 2.5 uM measured after 24 hrs by Western blot analysis; summary of the method: as §2
[11] = biological target: T3, E3 ubiquitin-protein ligase Mdm2/Histone deacetylase 1 (Homo sapiens); test: PROTAC activity at MDM2/HDAC1 in human HCT-116 cells assessed as decrease in HDAC1 abundance by measuring remaining activity at 2.5 uM measured after 24 hrs by Western blot analysis (reference value: 100%); summary of the method: as §1
[12] = biological target: E3 ubiquitin-protein ligase Mdm2/Histone deacetylase 2 (Homo sapiens) (UniProt Q00987+Q92769); test: PROTAC activity at MDM2/HDAC2 in human HCT-116 cells assessed as decrease in HDAC2 abundance by measuring remaining activity at 2.5 uM measured after 24 hrs by Western blot analysis (reference value: 100%); summary of the method: as §1
Sequence of E3 ubiquitin-protein ligase Mdm2/Histone deacetylase 2 (Homo sapiens) (Q00987 whole entry, looked up): as the sequence (Q00987 whole entry, looked up) above
Sequence of E3 ubiquitin-protein ligase Mdm2/Histone deacetylase 2 (Homo sapiens) (Q92769 whole entry, looked up): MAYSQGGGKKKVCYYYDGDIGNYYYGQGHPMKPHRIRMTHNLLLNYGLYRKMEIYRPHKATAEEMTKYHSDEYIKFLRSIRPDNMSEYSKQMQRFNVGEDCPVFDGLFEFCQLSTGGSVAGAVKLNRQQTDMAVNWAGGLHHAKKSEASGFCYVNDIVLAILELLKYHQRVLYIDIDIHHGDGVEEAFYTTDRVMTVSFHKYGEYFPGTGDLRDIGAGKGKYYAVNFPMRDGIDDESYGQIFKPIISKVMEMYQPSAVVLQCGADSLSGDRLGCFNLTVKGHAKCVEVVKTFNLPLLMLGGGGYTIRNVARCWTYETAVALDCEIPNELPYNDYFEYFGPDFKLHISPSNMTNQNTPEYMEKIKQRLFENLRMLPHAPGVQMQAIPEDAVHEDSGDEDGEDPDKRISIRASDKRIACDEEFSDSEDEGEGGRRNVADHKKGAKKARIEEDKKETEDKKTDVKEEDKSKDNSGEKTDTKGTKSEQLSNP

COc1cc(C(=O)NCCOCCOCCOCCOCCC(=O)Nc2ccc(C(=O)Nc3ccccc3N)cc2)ccc1NC(=O)[C@@H]1N[C@@H](CC(C)(C)C)[C@](C#N)(c2ccc(Cl)cc2F)[C@H]1c1cccc(Cl)c1F
Activity [1]: 104% | Activity [2]: 86% | Activity [3]: 104% | Activity [4]: 91% | Activity [5]: 108% | Activity [6]: 98% | Activity [7]: 84% | Activity [8]: 92% | Activity [9]: 81% | Activity [10]: 112% | Activity [11]: 39% | Activity [12]: 72%
